The target of series [1] is T1, Melanin-concentrating hormone receptor 1 (Homo sapiens, UniProt Q99705). Briefly: Antagonist activity at human MCH1 receptor expressed in CHO cells assessed as inhibition of MCH-induced intracellular calcium level by FLIPR assay. Format: functional, cell-based. (A change in cytosolic calcium serves as a functional read-out for many receptors and channels.)
The target in series [2] is T1, Melanin-concentrating hormone receptor 1. Briefly: Displacement of [125I]MCH from human MCH1 receptor. An outline of the steps: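 Competition binding on membranes from CHO cells expressing human MCH1R, with [125I]-MCH as radioligand displaced by test compounds; IC50 reported as the mean of 2 experiments.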
A general note: Loss of bound radioactivity is the signal in a displacement assay; it reports binding, not function.

A short description of series [3]: Plasma concentration in Sprague-Dawley rat at 10 mg/kg, po after 2 hrs. The arrangement: dose 10 mg/kg, route oral. Format: ADME, organism-based. An outline of the steps:
(§1)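 Single oral dose of 10 mg/kg given to SD rats. Plasma (µM) and brain (nmol/g) levels were measured 2 h after dosing. Values are means of 3 experiments.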

For a further series, the system named is Brain. The series can be described thus: Drug level in Sprague-Dawley rat brain at 10 mg/kg, po after 2 hrs. Format: ADME, organism-based. More on the design: dose 10 mg/kg, route oral. The following applies: in vivo. Put shortly:
as §1

The structures appear in SMILES notation. Bounds are passed on as bounds.

T1 sequence (Q99705 whole entry): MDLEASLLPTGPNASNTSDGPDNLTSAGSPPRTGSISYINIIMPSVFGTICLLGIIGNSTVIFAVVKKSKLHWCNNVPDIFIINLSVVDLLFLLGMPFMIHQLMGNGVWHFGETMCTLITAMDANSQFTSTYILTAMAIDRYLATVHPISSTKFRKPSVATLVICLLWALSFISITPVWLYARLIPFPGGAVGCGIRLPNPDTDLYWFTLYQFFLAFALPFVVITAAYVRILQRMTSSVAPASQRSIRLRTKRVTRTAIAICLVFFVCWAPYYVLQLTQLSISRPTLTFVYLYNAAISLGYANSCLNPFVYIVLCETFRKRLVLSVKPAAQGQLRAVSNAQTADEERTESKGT

Take `Cc1c(C2CC2)nc2ccc(NC(=O)c3ccc(-c4ccc(F)cn4)cc3)cn12`: the IC50 in series [1] stood at 90 nM; in series [2], 5.4 nM.

Consider `Cc1c(C2CC2)nc2ccc(NC(=O)c3ccc(-c4ccc(F)cc4)nc3)cn12`, for which the values for the IC50 in series [1] and in series [2] were 94 nM and 4 nM, respectively.

For the compound `Cc1c(C2CC2)nc2ccc(NC(=O)c3ccc(-c4ccc(C(F)(F)F)nc4)cc3)cn12`, the IC50 is 109 nM in series [1] and 4 nM in series [2].

Turning to `Cc1c(C2CC2)nc2ccc(NC(=O)c3ccc(-c4ccc(F)nc4)cn3)cn12`, the IC50 in series [1] was 121 nM; in series [2] it was 44 nM.

`CC(C)(C)c1cn2cc(NC(=O)c3ccc(-c4ccc(C(F)(F)F)cc4)cc3)ccc2n1` gave a 50% inhibitory concentration (IC50) in series [2] of 7.1 nM.

On to `Cc1c(C2CC2)nc2ccc(NC(=O)c3ccc(-c4ccc(F)nc4)nc3)cn12`, for which the IC50 worked out at 217 nM in series [1] and 61 nM in series [2].

In the case of `Cc1cn2cc(NC(=O)c3ccc(-c4ccc(C(F)(F)F)cc4)cc3)ccc2n1`, the IC50 in series [2] stood at 4.6 nM.

Compound `CN(C)Cc1cn2cc(NC(=O)c3ccc(-c4ccc(C(F)(F)F)cc4)cc3)ccc2n1` registered an IC50 in series [2] of 83 nM.

Turning to `Cc1c(C2CC2)nc2ccc(NC(=O)c3ncc(-c4ccc(F)cc4)cn3)cn12`, the IC50 was determined as 29 nM in series [1] and 6.8 nM in series [2].

In turn, `O=C(Nc1ccc2nc(C3CC3)cn2c1)c1ccc(-c2ccccn2)cc1` showed a half-inhibitory concentration (IC50) in series [2] of 140 nM.

In the case of `Cc1c(C2CC2)nc2ccc(NC(=O)c3ccc(-c4ccc(C(F)(F)F)cn4)cc3)cn12`, the values for the IC50 in series [1] and in series [2] were 1000 nM and 3.5 nM, respectively. The concentration at 2 h in series [3] turned out to be 1.4 µM. Moreover, the Drug uptake with Brain turned out to be 1.6 nmol/g.

In series [2], `O=C(Nc1ccc2nc(C3CC3)c(C3CC3)n2c1)c1ccc(-c2ccc(C(F)(F)F)cc2)cc1` had an IC50 of 260 nM.

Take `CC(=O)N(C)Cc1cn2cc(NC(=O)c3ccc(-c4ccc(C(F)(F)F)cc4)cc3)ccc2n1`: the IC50 in series [2] turned out to be 35 nM.

Turning to `Cc1c(C2CC2)nc2ccc(NC(=O)c3ccc(-c4ccc(F)nc4)cc3)cn12`, the values for the IC50 in series [1] and in series [2] were 20 nM and 4.4 nM, respectively. In addition, the concentration at 2 h in series [3] worked out at 5 µM. For the same compound, in the series with Brain, the Drug uptake is given as 2.5 nmol/g.

In the case of `Cc1c(C2CC2)nc2ccc(NC(=O)c3ccc(-c4ccc(Cl)cn4)cc3)cn12`, the figures for the IC50 in series [1] and in series [2] were 100 nM and 2.2 nM, respectively.

Compound `O=C(Nc1ccc2nc(C3CC3)cn2c1)c1ccc(-c2ccc(C(F)(F)F)cc2)cc1` returned a half-maximal inhibitory concentration (IC50) in series [2] of 5.6 nM.

Take `COc1ccc(-c2ccc(C(=O)Nc3ccc4nc(C5CC5)c(C)n4c3)cc2)nc1`: the half-maximal inhibitory concentration (IC50) came to 122 nM in series [1] and 6 nM in series [2].

For the compound `Cc1c(C2CC2)nc2ccc(NC(=O)c3cnc(-c4ccc(F)cc4)cn3)cn12`, the half-maximal inhibitory concentration (IC50) in series [1] was 70 nM; in series [2], 2.5 nM.

In turn, `CC(O)c1c(C2CC2)nc2ccc(NC(=O)c3ccc(-c4ccc(C(F)(F)F)cc4)cc3)cn12` (stereo not given) yielded a 50% inhibitory concentration (IC50) in series [2] of 330 nM.

`O=C(Nc1ccc2nccn2c1)c1ccc(-c2ccc(C(F)(F)F)cc2)cc1` returned a half-inhibitory concentration (IC50) in series [2] of 300 nM.

As to `O=C(Nc1ccc2nc(C3CC3)cn2c1)c1ccc(-c2ccc(C(F)(F)F)cn2)cc1`, the concentration for half-maximal inhibition (IC50) in series [2] turned out to be 8.2 nM.

Regarding `Cc1c(C2CC2)nc2ccc(NC(=O)c3ncc(-c4ccc(F)nc4)cn3)cn12`, the IC50 in series [1] was determined as 164 nM; in series [2], 102 nM.

For `CC(C)c1cn2cc(NC(=O)c3ccc(-c4ccc(C(F)(F)F)cc4)cc3)ccc2n1`, in series [2], the IC50 is 5.4 nM.

Consider `CCc1c(C2CC2)nc2ccc(NC(=O)c3ccc(-c4ccc(C(F)(F)F)cc4)cc3)cn12`, for which the IC50 in series [2] worked out at 20 nM.

`Cc1c(C2CC2)nc2ccc(NC(=O)c3ccc(-c4ccc(C(F)(F)F)cc4)cc3)cn12`: the IC50 in series [2] is 4.8 nM.

In turn, `O=C(Nc1ccc2nc(C3CC3)c(CO)n2c1)c1ccc(-c2ccc(C(F)(F)F)cc2)cc1` had a half-inhibitory concentration (IC50) in series [2] of 11 nM.

The compound `Cc1c(C2CC2)nc2ccc(NC(=O)c3ccc(-c4cnc(C(F)(F)F)nc4)cc3)cn12` returned an IC50 in series [2] of 160 nM.

The compound `CCOC(=O)c1cn2cc(NC(=O)c3ccc(-c4ccc(C(F)(F)F)cc4)cc3)ccc2n1` yielded an IC50 in series [2] of more than 1000 nM.

In series [2], `CC(=O)c1c(C2CC2)nc2ccc(NC(=O)c3ccc(-c4ccc(C(F)(F)F)cc4)cc3)cn12` registered an IC50 of 320 nM.

`Cc1c(C2CC2)nc2ccc(NC(=O)c3ccc(-c4ccc(F)cc4)cn3)cn12`: in series [1], the 50% inhibitory concentration (IC50) came out at 59 nM.

Consider `CC(O)c1cn2cc(NC(=O)c3ccc(-c4ccc(C(F)(F)F)cc4)cc3)ccc2n1` (stereo not given), for which, in series [2], the IC50 worked out at 30 nM.

Regarding `CCCc1cn2cc(NC(=O)c3ccc(-c4ccc(C(F)(F)F)cc4)cc3)ccc2n1`, the IC50 in series [2] is 11 nM.

In the case of `CC(C)(O)c1cn2cc(NC(=O)c3ccc(-c4ccc(C(F)(F)F)cc4)cc3)ccc2n1`, the IC50 in series [2] amounted to 17 nM.

For the compound `Cc1c(C2CC2)nc2ccc(NC(=O)c3ccc(-c4ccccn4)cc3)cn12`, in series [1], the IC50 was determined as 26 nM.

Regarding `Cc1ccc(-c2ccc(C(=O)Nc3ccc4nc(C5CC5)c(C)n4c3)cc2)nc1`, the IC50 is 85 nM in series [1] and 4.8 nM in series [2].

The compound `O=C(Nc1ccc2nc(CO)cn2c1)c1ccc(-c2ccc(C(F)(F)F)cc2)cc1` had an IC50 in series [2] of 130 nM.

`Cc1c(C2CC2)nc2ccc(NC(=O)c3ccc(-c4ccc(S(C)(=O)=O)cn4)cc3)cn12`: the half-inhibitory concentration (IC50) turned out to be 94 nM in series [1] and 48 nM in series [2].

One may read the IC50 as the concentration that inhibits the measured activity by half.
